The test system of experiment [1] is PC-3. Put plainly: Cytotoxicity against human PC3 cells after 48 hrs by SRB assay. Format: functional, cell-based. Particulars: PC-3, 48 h. The method in brief: (§1)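 SRB protein-staining microculture growth assay following the Monks method. Cells were detached with 0.1% (w/v) trypsin-EDTA, counted by hemocytometer and diluted in complete medium to 5 × 10⁴ cells/mL (K-562, MCF-7), 7.5 × 10⁴ cells/mL (U-251, PC-3) or 10 × 10⁴ cells/mL (HCT-15). DMSO stocks were tested at 100, 31, 10, 3.1 and 1. After 48 h, cells were fixed in situ with 50% TCA for 60 min at 4 °C. IC50 is the mean of three experiments.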

The test system of experiment [2] is MCF7. Put plainly: Cytotoxicity against human MCF7 cells after 48 hrs by SRB assay. Format: functional, cell-based. Particulars: MCF7, 48 h. The method in brief:
as §1

Experiment [3] concerns K562. The experiment is described as follows: Cytotoxicity against human K562 cells after 48 hrs by SRB assay. Format: functional, cell-based. Particulars: K562, 48 h. The method in brief:
as §1

For experiment [4], the system named is U-251. Put plainly: Cytotoxicity against human U251 cells after 48 hrs by SRB assay. The settings on record: U-251, 48 h. It counts as functional, cell-based. The method in brief:
as §1

Experiment [5] relates to HCT-15. Put plainly: Cytotoxicity against human HCT15 cells after 48 hrs by SRB assay. Particulars: HCT-15, 48 h. It counts as functional, cell-based. The method in brief: as §1
Experiment [6] can be described thus: Inhibition of Marthasterias glacialis oocyte CDK1/Cyclin B.
Experiment [7] addresses Cyclin-dependent kinase 5/CDK5 activator 1 (Homo sapiens, UniProt Q00535). The experiment is described as follows: Inhibition of recombinant CDK5/p25 expressed in Escherichia coli.
For experiment [8], the target named is Glycogen synthase kinase-3 beta (Homo sapiens, UniProt P49841). Put plainly: Inhibition of GSK3-beta expressed in Sf9 cells.
Chain of Glycogen synthase kinase-3 beta (P49841 whole entry): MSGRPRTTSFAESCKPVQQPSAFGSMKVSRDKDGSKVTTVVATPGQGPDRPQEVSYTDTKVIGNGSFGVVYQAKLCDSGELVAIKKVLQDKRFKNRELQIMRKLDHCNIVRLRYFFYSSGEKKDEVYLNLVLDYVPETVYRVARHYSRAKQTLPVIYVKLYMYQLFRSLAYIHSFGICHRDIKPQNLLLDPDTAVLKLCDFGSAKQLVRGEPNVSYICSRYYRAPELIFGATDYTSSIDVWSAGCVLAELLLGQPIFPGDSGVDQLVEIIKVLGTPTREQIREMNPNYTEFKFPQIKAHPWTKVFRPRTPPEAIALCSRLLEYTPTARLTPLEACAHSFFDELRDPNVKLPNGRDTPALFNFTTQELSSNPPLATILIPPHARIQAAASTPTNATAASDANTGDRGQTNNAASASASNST

Chain of Cyclin-dependent kinase 5/CDK5 activator 1 (Q00535 whole entry): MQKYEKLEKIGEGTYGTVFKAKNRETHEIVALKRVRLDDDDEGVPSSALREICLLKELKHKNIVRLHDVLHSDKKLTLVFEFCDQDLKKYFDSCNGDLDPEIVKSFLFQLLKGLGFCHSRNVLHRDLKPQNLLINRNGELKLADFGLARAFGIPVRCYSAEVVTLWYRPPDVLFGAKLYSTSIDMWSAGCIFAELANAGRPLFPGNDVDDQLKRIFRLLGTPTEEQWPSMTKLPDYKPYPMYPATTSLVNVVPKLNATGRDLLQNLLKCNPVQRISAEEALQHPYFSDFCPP
Chain of Cyclin-dependent kinase 5/CDK5 activator 1 (Q15078 whole entry, further chain): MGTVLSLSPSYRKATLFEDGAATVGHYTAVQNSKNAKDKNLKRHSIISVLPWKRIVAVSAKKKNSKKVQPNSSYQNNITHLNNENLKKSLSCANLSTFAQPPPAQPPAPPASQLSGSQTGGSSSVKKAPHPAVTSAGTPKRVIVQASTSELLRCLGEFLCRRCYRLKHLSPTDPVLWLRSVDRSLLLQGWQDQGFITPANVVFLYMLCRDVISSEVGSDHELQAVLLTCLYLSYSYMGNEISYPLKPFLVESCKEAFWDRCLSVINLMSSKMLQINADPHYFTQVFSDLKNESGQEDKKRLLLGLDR

For the compound `COc1ccc2c(c1)CCn1c-2cc2c1CC(C)(C)CC2=O`, the IC50 is > 100 µM in experiment [1]; > 100 µM in experiment [2]; 57.5 µM in experiment [3]; > 100 µM in experiment [4]; > 100 µM in experiment [5].

For `CC1(C)CC(=O)c2cc3n(c2C1)CCc1ccccc1-3`, the concentration for half-maximal inhibition (IC50) was > 100 µM in experiment [1]; > 100 µM in experiment [2]; 36.8 µM in experiment [3]; > 100 µM in experiment [4]; > 100 µM in experiment [5].

Regarding `CC1(C)CNC(=O)c2cc3n(c2C1)CCc1cc(F)ccc1-3`, the IC50 is > 100 µM in experiment [1]; 54.5 µM in experiment [2]; 33.7 µM in experiment [3]; > 10 µM in experiment [6]; > 100 µM in experiment [4]; > 10 µM in experiment [7]. Moreover, the IC50 in experiment [5] is > 100 µM; in experiment [8], > 10 µM.

With `O=C1Cc2c([nH]c3ccc(Br)cc23)-c2ccccc2N1` [KENPAULLONE], the IC50 in experiment [1] is > 100 µM; in experiment [2], > 100 µM; in experiment [3] it was > 100 µM; in experiment [4] it was > 100 µM; in experiment [5] it was 23.9 µM.

For the compound `CC1(C)CNC(=O)c2cc3n(c2C1)CCc1cc(Br)ccc1-3`, the IC50 in experiment [1] was 33.6 µM; in experiment [2], 43.1 µM; in experiment [3] it was 36.1 µM; in experiment [6] it was > 10 µM; in experiment [4] it was 18.1 µM; in experiment [7], > 10 µM. For the same compound, the concentration for half-maximal inhibition (IC50) was 25.6 µM in experiment [5] and > 10 µM in experiment [8].

On to `CC1(C)CC(=O)c2cc3n(c2C1)CCc1cc(Br)ccc1-3`, for which the IC50 in experiment [1] worked out at 50.6 µM; in experiment [2], 35 µM; in experiment [3], 23.9 µM; in experiment [4], 53.3 µM; in experiment [5], 36 µM.

For `CC1(C)CNC(=O)c2cc3n(c2C1)CCc1cc([N+](=O)[O-])ccc1-3`, the IC50 in experiment [1] was 25.8 µM; in experiment [2] it was 43.1 µM; in experiment [3], > 100 µM; in experiment [6], > 10 µM; in experiment [4] it was > 100 µM; in experiment [7], > 10 µM. Moreover, the IC50 in experiment [5] is 29.5 µM; in experiment [8], > 10 µM.

For the compound `CC1(C)CC(=O)c2cc3n(c2C1)CCc1cc(F)ccc1-3`, the IC50 in experiment [1] was > 100 µM; in experiment [2], > 100 µM; in experiment [3], 27.2 µM; in experiment [4], > 100 µM; in experiment [5], 65.5 µM.

Regarding `O=C1Cc2c([nH]c3ccc([N+](=O)[O-])cc23)-c2ccccc2N1` [ALSTERPAULLONE], the IC50 worked out at 1.12 µM in experiment [1]; 1.24 µM in experiment [2]; 1.58 µM in experiment [3]; 0.68 µM in experiment [4]; 0.62 µM in experiment [5].

Turning to `CC1(C)CC(=O)c2cc3n(c2C1)CCc1cc(Cl)ccc1-3`, the IC50 in experiment [1] was > 100 µM; in experiment [2], 41.8 µM; in experiment [3] it was 10.2 µM; in experiment [4], > 100 µM; in experiment [5] it was 24.8 µM.

Take `CC1(C)CNC(=O)c2cc3n(c2C1)CCc1cc(Cl)ccc1-3`: the IC50 in experiment [1] is > 100 µM; in experiment [2], > 100 µM; in experiment [3] it was > 100 µM; in experiment [4], > 100 µM; in experiment [5] it was 39.6 µM.

Turning to `COc1ccc2c(c1)CCn1c-2cc2c1CC(C)(C)CNC2=O`, the IC50 in experiment [1], in experiment [2], in experiment [3], in experiment [4] and in experiment [5] was > 100 µM throughout.

Turning to `CC1(C)CNC(=O)c2cc3n(c2C1)CCc1ccccc1-3`, the IC50 in experiment [1], in experiment [2], in experiment [3], in experiment [4] and in experiment [5] was > 100 µM each time.

For the compound `CC1(C)CNC(=O)c2cc(-c3ccc([N+](=O)[O-])cc3)n(-c3ccc(Br)cc3)c2C1`, the IC50 in experiment [1] was 21.1 µM; in experiment [2], > 100 µM; in experiment [3], > 100 µM; in experiment [4] it was 25.6 µM; in experiment [5], > 100 µM.

Consider `CC1(C)CC(=O)c2cc3n(c2C1)CCc1cc([N+](=O)[O-])ccc1-3`, for which the half-inhibitory concentration (IC50) was > 100 µM in experiment [1]; > 100 µM in experiment [2]; 73.7 µM in experiment [3]; > 100 µM in experiment [4]; 16.7 µM in experiment [5].

With `CC1(C)CNC(=O)c2cc(-c3ccc([N+](=O)[O-])cc3)n(-c3ccc(Cl)cc3)c2C1`, the 50% inhibitory concentration (IC50) in experiment [1] is 17.4 µM; in experiment [2], 51.7 µM; in experiment [3], 15.1 µM; in experiment [4], 28.8 µM; in experiment [5], 20 µM.

Values taken from ChEMBL document CHEMBL1152758, “Synthesis and cytotoxic activity of new azepino[3',4':4,5]pyrrolo[2,1-a]isoquinolin-12-ones” (Bioorg Med Chem, 2009).
